Calls of active or inactive are those of the source. The rule behind the calls is not given here.
Assays:
[1] = molecular target: T1, Inhibitor of nuclear factor kappa-B kinase subunit beta (Homo sapiens) (UniProt O14920); test: Inhibition of human FLAG-tagged IKK-beta expressed in HEK293 cells at 50 uM by Western blot analysis in presence of ATP; assay type: cell-based
T1 sequence (whole entry): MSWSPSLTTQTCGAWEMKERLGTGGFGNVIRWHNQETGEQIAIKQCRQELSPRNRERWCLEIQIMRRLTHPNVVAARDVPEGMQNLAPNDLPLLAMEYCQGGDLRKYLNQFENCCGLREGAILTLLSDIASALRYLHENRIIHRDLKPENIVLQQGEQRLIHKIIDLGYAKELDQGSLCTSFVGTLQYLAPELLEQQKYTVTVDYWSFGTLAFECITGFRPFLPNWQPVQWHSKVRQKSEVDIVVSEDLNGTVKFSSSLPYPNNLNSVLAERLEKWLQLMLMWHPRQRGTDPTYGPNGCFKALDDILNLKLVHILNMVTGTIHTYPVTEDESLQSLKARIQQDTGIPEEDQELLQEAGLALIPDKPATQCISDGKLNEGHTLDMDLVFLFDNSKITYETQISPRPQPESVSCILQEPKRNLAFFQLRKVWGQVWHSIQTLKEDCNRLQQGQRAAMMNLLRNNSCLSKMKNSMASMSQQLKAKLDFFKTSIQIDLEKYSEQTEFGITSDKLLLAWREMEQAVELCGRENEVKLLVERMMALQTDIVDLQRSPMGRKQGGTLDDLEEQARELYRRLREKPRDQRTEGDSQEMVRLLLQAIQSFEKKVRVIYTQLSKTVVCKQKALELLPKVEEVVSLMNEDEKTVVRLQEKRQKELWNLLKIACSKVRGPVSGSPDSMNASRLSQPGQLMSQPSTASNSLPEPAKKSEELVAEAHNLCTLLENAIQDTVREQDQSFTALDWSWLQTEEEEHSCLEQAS
Outline: (§1)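 FLAG-IKKβ was transiently overexpressed in HEK293 cells for 24 h, then immunoprecipitated with anti-FLAG antibody. Precipitates were incubated with or without compound before the kinase reaction, and the phosphorylated product was read out by Western blot.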

A549 [2] = test: Reduction of IL1-induced COX2 expression in human A549 cells at 100 uM preincubated for 1 hr before IL1 challenge measured after 6 hrs by Western blot analysis; assay type: functional, cell-based
Outline: (§2)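 Cox-2 protein was Western blotted in A549 cells, with β-actin as loading control. Cells were pretreated 1 h with compound at various concentrations, then exposed 6 h to TNF-α (2.5 ng/mL) or IL-1 (0.25 ng/mL) in its continued presence.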

A549 [3] = test: Antiinflammatory activity in human A549 cells assessed as reduction of IL1-induced cell surface ICAM1 expression upto 100 uM preincubated for 1 hr before IL1 challenge measured after 6 hrs by Western blot analysis; assay type: functional, cell-based
Outline: (§3)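 A549 cells pretreated 1 h with peperomins at various concentrations, then TNF-α (2.5 ng/mL) or IL-1 (0.25 ng/mL) added for 6 h with compound still present. Whole-cell lysates were Western blotted for ICAM-1, with β-actin as loading control.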

A549 [4] = test: Antiinflammatory activity in human A549 cells assessed as reduction of IL1-induced increase in cell surface ICAM1 expression upto 100 uM preincubated for 1 hr before IL1 challenge measured after 6 hrs by ELISA; assay type: functional, cell-based
Outline: (§4)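 Cell ELISA of surface ICAM-1 on A549 cells. Cells were pretreated 1 h across a concentration series, then stimulated 6 h with TNF-α (2.5 ng/mL) or IL-1 (0.25 ng/mL) with compound present. Values are means ± SD of triplicate cultures.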

A549 [5] = test: Antiinflammatory activity in human A549 cells assessed as reduction of TNF-alpha-induced increase in cell surface ICAM1 expression upto 100 uM preincubated for 1 hr before TNFalpha challenge measured after 6 hrs by ELISA; assay type: functional, cell-based; outline: as §4
A549 [6] = test: Antiinflammatory activity in human A549 cells assessed as reduction of TNF-alpha-induced cell surface ICAM1 expression upto 100 uM preincubated for 1 hr before TNFalpha challenge measured after 6 hrs by Western blot analysis; assay type: functional, cell-based; outline: as §3
A549 [7] = test: Antiinflammatory activity in human A549 cells assessed as complete decrease in IL1-induced cell surface ICAM1 expression at 100 uM preincubated for 1 hr before IL1 challenge measured after 6 hrs by Western blot analysis; assay type: functional, cell-based; outline: as §3
MCF7 [8] = test: Antiinflammatory activity in human MCF7 cells assessed as inhibition of TNF-alpha-induced cell surface ICAM1 expression upto 100 uM preincubated for 1 hr before TNFalpha challenge measured after 6 hrs by ELISA; assay type: functional, cell-based
A549 [9] = test: Antiinflammatory activity in human A549 cells assessed as reduction of TNF-alpha-induced increase in cell surface ICAM1 expression preincubated for 1 hr before TNFalpha challenge measured after 6 hrs by ELISA; assay type: functional, cell-based; outline: as §4
A549 [10] = test: Antiinflammatory activity in human A549 cells assessed as substantial decrease in IL1-induced cell surface ICAM1 expression at > 10 uM preincubated for 1 hr before IL1 challenge measured after 6 hrs by Western blot analysis; assay type: functional, cell-based; outline: as §3
A549 [11] = test: Reduction of TNF-alpha-induced COX2 expression in human A549 cells at 100 uM preincubated for 1 hr before TNFalpha challenge measured after 6 hrs by Western blot analysis; assay type: functional, cell-based; outline: as §2
A549 [12] = test: Antiinflammatory activity in human A549 cells assessed as reduction of IL1-induced increase in cell surface ICAM1 expression preincubated for 1 hr before IL1 challenge measured after 6 hrs by ELISA; assay type: functional, cell-based; outline: as §4
[13] = molecular target: T2, Inhibitor of nuclear factor kappa-B kinase subunit alpha (Homo sapiens) (UniProt O15111); test: Inhibition of N-terminal GST-fused human IkappaBalpha (1 to 54) expressed in Escherichia coli BL21
T2 sequence (whole entry): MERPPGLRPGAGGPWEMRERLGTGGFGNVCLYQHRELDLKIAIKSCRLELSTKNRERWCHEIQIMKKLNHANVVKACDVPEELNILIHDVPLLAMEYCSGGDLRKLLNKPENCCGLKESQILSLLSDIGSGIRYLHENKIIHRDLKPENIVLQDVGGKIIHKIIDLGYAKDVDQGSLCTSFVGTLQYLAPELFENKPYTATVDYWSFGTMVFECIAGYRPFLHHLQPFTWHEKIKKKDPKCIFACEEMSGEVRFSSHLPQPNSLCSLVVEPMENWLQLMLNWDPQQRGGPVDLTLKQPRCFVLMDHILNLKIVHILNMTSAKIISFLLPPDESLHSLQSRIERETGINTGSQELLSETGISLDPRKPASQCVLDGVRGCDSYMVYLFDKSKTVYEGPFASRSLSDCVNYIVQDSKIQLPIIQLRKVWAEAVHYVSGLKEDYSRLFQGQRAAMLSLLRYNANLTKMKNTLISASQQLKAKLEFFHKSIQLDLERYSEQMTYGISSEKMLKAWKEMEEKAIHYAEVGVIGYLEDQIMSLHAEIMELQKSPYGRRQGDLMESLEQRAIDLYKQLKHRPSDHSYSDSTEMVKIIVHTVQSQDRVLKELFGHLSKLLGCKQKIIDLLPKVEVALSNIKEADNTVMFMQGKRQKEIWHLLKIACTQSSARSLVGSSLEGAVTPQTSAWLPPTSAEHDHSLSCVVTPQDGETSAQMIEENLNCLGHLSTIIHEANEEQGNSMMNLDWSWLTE
Outline: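 IKK complex was immunoprecipitated with anti-IKKα from A549 cells. Cells were pretreated 1 h with compound, then given TNF-α (2.5 ng/mL) for 15 min. Precipitates phosphorylated GST-IκBα(1–54) with or without ATP (10 µM). Phospho-substrate was detected by Western blot with anti-phospho-IκB antibody, with bands quantified relative to IKKα.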

MCF7 [14] = test: Antiinflammatory activity in human MCF7 cells assessed as inhibition of IL1-induced cell surface ICAM1 expression upto 100 uM preincubated for 1 hr before IL1 challenge measured after 6 hrs by ELISA; assay type: functional, cell-based
A549 [15] = test: Cytotoxicity against human A549 cells upto 100 uM after 6 hrs by MTT assay; assay type: cell-based; settings: a549, 6 h
Outline: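 A549 viability by MTT after 6 h exposure to a range of compound concentrations, no cytokine. Viability given as %, means ± SD of triplicate cultures.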

A549 [16] = test: Antiinflammatory activity in human A549 cells assessed as complete decrease in TNF-alpha-induced cell surface ICAM1 expression at 100 uM preincubated for 1 hr before TNFalpha challenge measured after 6 hrs by Western blot analysis; assay type: functional, cell-based; outline: as §3
MCF7 [17] = test: Cytotoxicity against human MCF7 cells upto 100 uM after 6 hrs by MTT assay; assay type: cell-based; settings: mcf7, 6 h
A549 [18] = test: Antiinflammatory activity in human A549 cells assessed as substantial decrease in TNF-alpha-induced cell surface ICAM1 expression at > 10 uM preincubated for 1 hr before TNFalpha challenge measured after 6 hrs by Western blot analysis; assay type: functional, cell-based; outline: as §3
[19] = molecular target: T1, Inhibitor of nuclear factor kappa-B kinase subunit beta (Homo sapiens); test: Inhibition of human FLAG-tagged IKK-beta expressed in HEK293 cells at 0.1 to 100 uM by Western blot analysis in presence of ATP; assay type: cell-based; outline: as §1
A549 [20] = test: Inhibition of TNF-alpha-induced IKK-beta expression in human A549 cells at 100 uM preincubated for 1 hr before TNFalpha challenge measured after 5 to 30 mins by Western blot analysis; assay type: functional, cell-based
A549 [21] = test: Inhibition of TNF-alpha-induced IKKalpha expression in human A549 cells at 100 uM preincubated for 1 hr before TNFalpha challenge measured after 5 to 30 mins by Western blot analysis; assay type: functional, cell-based
A549 [22] = test: Selectivity for inhibition of TNF-alpha-induced cell surface ICAM1 expression over inhibition of TNF-alpha-induced COX2 expression in human A549 cells; assay type: functional
A549 [23] = test: Inhibition of IL1-induced IKK-beta expression in human A549 cells at 100 uM preincubated for 1 hr before IL1 challenge measured after 5 to 30 mins by Western blot analysis; assay type: functional, cell-based
A549 [24] = test: Inhibition of IL1-induced IKKalpha expression in human A549 cells at 100 uM preincubated for 1 hr before IL1 challenge measured after 5 to 30 mins by Western blot analysis; assay type: functional, cell-based
A549 [25] = test: Selectivity for inhibition of IL1-induced cell surface ICAM1 expression over inhibition of IL1-induced COX2 expression in human A549 cells; assay type: functional
[26] = molecular target: T3, NF-kappa-B inhibitor alpha (Homo sapiens) (UniProt P25963); test: Inhibition of IL1-stimulated IkappaBalpha degradation in human A549 cells at 0.1 to 100 uM preincubated for 1 hr before IL1 challenge measured after 10 mins by Western blot analysis; assay type: cell-based
T3 sequence (whole entry): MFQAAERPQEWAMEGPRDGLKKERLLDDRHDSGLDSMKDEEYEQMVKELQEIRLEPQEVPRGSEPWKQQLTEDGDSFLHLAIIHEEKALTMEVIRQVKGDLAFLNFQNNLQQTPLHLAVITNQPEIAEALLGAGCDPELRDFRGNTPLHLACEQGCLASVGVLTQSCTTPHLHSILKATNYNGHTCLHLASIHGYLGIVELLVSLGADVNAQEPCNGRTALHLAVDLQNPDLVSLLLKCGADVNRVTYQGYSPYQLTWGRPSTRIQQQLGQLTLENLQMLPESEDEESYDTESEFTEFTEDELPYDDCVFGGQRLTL

[27] = molecular target: T3, NF-kappa-B inhibitor alpha (Homo sapiens); test: Inhibition of TNF-alpha-stimulated IkappaBalpha degradation in human A549 cells at 0.1 to 100 uM preincubated for 1 hr before TNFalpha challenge measured after 15 mins by Western blot analysis

Row | inhibition [13] | inhibition [19] | Structure (SMILES) | Activity (A549 [2]) | Activity (A549 [3]) | Activity (A549 [4]) | Activity (A549 [5]) | Activity (A549 [6]) | Activity (A549 [7]) | Activity (MCF7 [8]) | Activity (A549 [9]) | Activity (A549 [10]) | Activity (A549 [11]) | Activity (A549 [12]) | Activity (A549 [15]) | Activity (A549 [16]) | Activity (MCF7 [17]) | Activity (A549 [18]) | further results
1 | – | – | CCCCC/C=C/C=C1/C(=O)C=C[C@@H]1C/C=C\CCCC(=O)O | – | – | – | – | – | – | – | – | – | – | – | – | – | – | – | inhibition [1]: Active
2 | – | – | COc1cc(C(c2cc(OC)c3c(c2)OCO3)[C@@H]2COC(=O)[C@H]2C)cc2c1OCO2 | inactive | inactive | inactive | inactive | inactive | – | – | – | – | – | – | – | – | – | – | –
3 | – | – | COc1cc([C@@H](c2cc(OC)c3c(c2)OCO3)[C@@H]2COC(=O)[C@H]2C)cc(OC)c1OC | inactive | inactive | inactive | inactive | inactive | – | – | – | – | – | – | – | – | – | – | –
4 | Active | inactive | C=C1C(=O)OC[C@H]1[C@@H](c1cc(OC)c(OC)c(OC)c1)c1cc(OC)c2c(c1)OCO2 [2,6-DIDEHYDROPEPEROMIN B] | – | – | – | – | – | Active | Active | Dose-dependent effect | Active | Active | Dose-dependent effect | Toxic | Active | Non-toxic | Active | inhibition (MCF7 [14]): Active
5 | Active | inactive | C=C1C(=O)OC[C@H]1C(c1cc(OC)c2c(c1)OCO2)c1cc(OC)c2c(c1)OCO2 [PEPEROMIN E] | – | – | – | – | – | Active | Active | Dose-dependent effect | Active | Active | Dose-dependent effect | Toxic | Active | Non-toxic | Active | Activity (A549 [20]): inactive; inhibition (A549 [21]): inactive; fold change (FC) (A549 [22]): 10; inhibition (A549 [23]): inactive; Activity (MCF7 [14]): Active; inhibition (A549 [24]): inactive; fold change (FC) (A549 [25]): 10; inhibition [26]: Active; inhibition [27]: Active

— ChEMBL document CHEMBL1153051, “Peperomins as anti-inflammatory agents that inhibit the NF-kappaB signaling pathway” (Bioorg Med Chem Lett, 2009)
